These results are taken from ChEMBL document CHEMBL1140117, “Structure-activity relationship studies for the peptide portion of the bladder epithelial cell antiproliferative factor from interstitial cystitis patients” (2008).

Activity calls are given as the source filed them. Starred links: 1 amine or outer side, 2 acyl side, 3 side chain; linkers in the order of their positions; H or OH if unused. Positions of bridges follow the written chain, without caps; N, C: chain ends. Non-standard residues stand in square brackets, D forms with d. Residues, ends and D or L forms follow the SMILES beside them. *: point of attachment. X3 = CC(=O)N[C@H]1[C@@H](O[C@H](C)[C@H](NO[*:2])C(=O)[*:1])O[C@H](CO)[C@H](O)[C@@H]1O[C@@H]1O[C@H](CO)[C@H](O)[C@H](O)[C@H]1O; X1 = CC(=O)N[C@@H]1[C@@H](O[C@@H]2O[C@H](CO)[C@H](O)[C@H](O)[C@H]2O)[C@@H](O)[C@@H](CO)O[C@@H]1*; X2 = CC1(C)OC[C@@H](C(=O)[*:2])N1[*:1]; NMeA = CN[C@@H](C)C(=O)O

Test system in one test: not listed separately
The test can be described thus: Antiproliferative activity against human bladder epithelial cells assessed as inhibition of [3H]thymidine incorporation after 48 hrs relative to as-APF. The class given is functional, Epithelial cell. The arrangement: scale not given: the % may be the effect or the level left. The method, boiled down:
(§1)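 Primary normal human bladder epithelial cells, explanted from cystoscopy biopsies, plated at 1.5 × 10⁴ cells/well in MEM with 10% heat-inactivated FBS. Congeners dissolved in acetonitrile/water (1:1), added in serum-free MEM in 10-fold dilutions up to the 25 µM assay cutoff. Incubated 48 h at 37 °C, 5% CO₂. ³H-thymidine uptake counted on filters. Activity expressed relative to the standard control run on each plate. Triplicates, at least two runs, ANOVA.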
Consider `CC(=O)N[C@H]1[C@@H](O[C@H](C)[C@H](N)C(=O)N[C@H](C(=O)N(C)[C@@H](C)C(=O)N[C@@H](C)C(=O)N[C@@H](C)C(=O)N[C@H](C(=O)N[C@H](C(=O)N[C@H](C(=O)N[C@@H](C)C(=O)O)C(C)C)C(C)C)C(C)C)C(C)C)O[C@H](CO)[C@H](O)[C@@H]1O[C@@H]1O[C@H](CO)[C@H](O)[C@H](O)[C@H]1O` (H-T(X1)V[NMeA]AAVVVA-OH), for which the Activity stood at 0.05%.

`CC(=O)N[C@H]1[C@@H](O[C@H](C)[C@H](N)C(=O)N[C@H](C(=O)N2CCC[C@H]2C(=O)N[C@@H](C)C(=O)N[C@@H](CO)C(=O)N[C@H](C(=O)N[C@H](C(=O)N[C@H](C(=O)N[C@@H](CO)C(=O)O)C(C)C)C(C)C)C(C)C)C(C)C)O[C@H](CO)[C@H](O)[C@@H]1O[C@@H]1O[C@H](CO)[C@H](O)[C@H](O)[C@H]1O` (H-T(X1)VPASVVVS-OH): the Activity is 0.2%.

In the case of `CC(=O)N[C@H]1[C@@H](O[C@H](C)[C@H](N)C(=O)N[C@H](C(=O)N2CCC[C@H]2C(=O)N[C@@H](C)C(=O)N[C@@H](C)C(=O)N[C@@H](C)C(=O)N[C@@H](C)C(=O)N[C@@H](C)C(=O)N[C@@H](C)C(=O)O)C(C)C)O[C@H](CO)[C@H](O)[C@@H]1O[C@@H]1O[C@H](CO)[C@H](O)[C@H](O)[C@H]1O` (H-T(X1)VPAAAAAA-OH), the Activity is recorded as 1%.

With `CC(=O)N[C@H]1[C@@H](OC[C@H](N)C(=O)N[C@@H](CC(C)C)C(=O)N2CCC[C@H]2C(=O)N[C@@H](C)C(=O)N[C@@H](C)C(=O)N[C@H](C(=O)N[C@H](C(=O)N[C@H](C(=O)N[C@@H](C)C(=O)O)C(C)C)C(C)C)C(C)C)O[C@H](CO)[C@H](O)[C@@H]1O[C@@H]1O[C@H](CO)[C@H](O)[C@H](O)[C@H]1O` (H-S(X1)LPAAVVVA-OH), the Activity is recorded as 1%.

In the case of `CC(=O)N[C@H]1[C@@H](O[C@H](C)[C@H](N)C(=O)N[C@H](C(=O)N2CCC[C@H]2C(=O)N[C@@H](C)C(=O)N[C@@H](C)C(=O)N[C@H](C(=O)N[C@H](C(=O)N[C@H](C(=O)N[C@@H](CC(C)C)C(=O)O)C(C)C)C(C)C)C(C)C)C(C)C)O[C@H](CO)[C@H](O)[C@@H]1O[C@@H]1O[C@H](CO)[C@H](O)[C@H](O)[C@H]1O` (H-T(X1)VPAAVVVL-OH), the Activity is 0.01%.

As to `CC(=O)N[C@H]1[C@@H](O[C@H](C)[C@H](NC(=O)[C@@H](N)Cc2ccc(O)cc2)C(=O)N[C@H](C(=O)N2CCC[C@H]2C(=O)N[C@@H](C)C(=O)N[C@@H](C)C(=O)N[C@H](C(=O)N[C@H](C(=O)N[C@H](C(=O)N[C@@H](C)C(=O)O)C(C)C)C(C)C)C(C)C)C(C)C)O[C@H](CO)[C@H](O)[C@@H]1O[C@@H]1O[C@H](CO)[C@H](O)[C@H](O)[C@H]1O` (H-YT(X1)VPAAVVVA-OH), the Activity is given as 1%.

As for `CC(=O)N[C@H]1[C@@H](O[C@H](C)[C@H](N)C(=O)N[C@H](C(=O)N2CCC[C@H]2C(=O)N[C@@H](C)C(=O)N[C@@H](C)C(=O)N[C@H](C(=O)N[C@H](C(=O)N[C@H](C(=O)N[C@@H](C)C(=O)N[C@@H](CS)C(=O)O)C(C)C)C(C)C)C(C)C)C(C)C)O[C@H](CO)[C@H](O)[C@@H]1O[C@@H]1O[C@H](CO)[C@H](O)[C@H](O)[C@H]1O` (H-T(X1)VPAAVVVAC-OH), the Activity came to 1%.

On to `CC(=O)N[C@H]1[C@@H](O[C@H](C)[C@H](N)C(=O)N[C@H](C(=O)N2CCC[C@H]2C(=O)N[C@@H](C)C(=O)N[C@@H](C)C(=O)N[C@H](C(=O)N[C@H](C(=O)N[C@H](C(=O)O)C(C)C)C(C)C)C(C)C)C(C)C)O[C@H](CO)[C@H](O)[C@@H]1O[C@@H]1O[C@H](CO)[C@H](O)[C@H](O)[C@H]1O` (H-T(X1)VPAAVVV-OH), for which the Activity came to 100%.

The next test deals with Epithelial cell. The test can be described thus: Antiproliferative activity against human bladder epithelial cells assessed as inhibition of [3H]thymidine incorporation at <25 uM after 48 hrs relative to as-APF. The class given is functional, cell-based. The method, boiled down: as §1
Background: Incorporation of labelled thymidine or its analogues reports DNA synthesis.
Regarding `CC(=O)N[C@H]1[C@@H](O[C@H](C)[C@H](N)C(=O)N[C@H](C(=O)N2[C@H](C(=O)N[C@@H](C)C(=O)N[C@@H](C)C(=O)N[C@H](C(=O)N[C@H](C(=O)N[C@H](C(=O)N[C@@H](C)C(=O)O)C(C)C)C(C)C)C(C)C)COC2(C)C)C(C)C)O[C@H](CO)[C@H](O)[C@@H]1O[C@@H]1O[C@H](CO)[C@H](O)[C@H](O)[C@H]1O` (H-T(X1)V[X2]AAVVVA-OH), the outcome was inactive.

As for `CC(=O)N[C@H]1[C@@H](O[C@H](C)[C@H](N)C(=O)N[C@H](C(=O)N2CCC[C@H]2C(=O)N[C@@H](C)C(=O)NCC(=O)N[C@H](C(=O)N[C@H](C(=O)N[C@H](C(=O)NCC(=O)O)C(C)C)C(C)C)C(C)C)C(C)C)O[C@H](CO)[C@H](O)[C@@H]1O[C@@H]1O[C@H](CO)[C@H](O)[C@H](O)[C@H]1O` (H-T(X1)VPAGVVVG-OH), the outcome was inactive.

Consider `CC(=O)N[C@H]1[C@@H](O[C@H](C)[C@H](N)C(=O)N[C@H](C(=O)N2CCC[C@H]2C(=O)N[C@@H](C)C(=O)N[C@@H](C)C(=O)N[C@H](C(=O)N[C@H](C(=O)N[C@@H](C)C(=O)N[C@H](C(=O)O)C(C)C)C(C)C)C(C)C)C(C)C)O[C@H](CO)[C@H](O)[C@@H]1O[C@@H]1O[C@H](CO)[C@H](O)[C@H](O)[C@H]1O` (H-T(X1)VPAAVVAV-OH), for which the result was inactive.

For the compound `CC[C@H](C)[C@H](NC(=O)[C@H](C)NC(=O)[C@H](C)NC(=O)[C@@H]1CCCN1C(=O)[C@@H](NC(=O)[C@@H](N)[C@@H](C)O[C@H]1O[C@H](CO)[C@H](O)[C@H](O[C@@H]2O[C@H](CO)[C@H](O)[C@H](O)[C@H]2O)[C@H]1NC(C)=O)C(C)C)C(=O)N[C@H](C(=O)N[C@H](C(=O)N[C@@H](C)C(=O)O)[C@@H](C)CC)C(C)C` (H-T(X1)VPAAIVIA-OH), the outcome was inactive.

`CC(=O)N[C@H]1[C@@H](O[C@H](C)[C@@H]2NOC(=O)[C@H](C)NC(=O)[C@H](C(C)C)NC(=O)[C@H](C(C)C)NC(=O)[C@H](C(C)C)NC(=O)[C@H](C)NC(=O)[C@H](C)NC(=O)[C@@H]3CCCN3C(=O)[C@H](C(C)C)NC2=O)O[C@H](CO)[C@H](O)[C@@H]1O[C@@H]1O[C@H](CO)[C@H](O)[C@H](O)[C@H]1O` (VPAAVVVA; linker N-C via X3): the outcome was inactive.

For `CC(=O)N[C@H]1[C@@H](O[C@H](C)[C@H](N)C(=O)N[C@H](C(=O)N2CCC[C@H]2C(=O)N[C@@H](C)C(=O)N[C@@H](C)C(=O)N[C@H](C(=O)N[C@@H](C(=O)N[C@H](C(=O)N[C@@H](C)C(=O)O)C(C)C)C(C)C)C(C)C)C(C)C)O[C@H](CO)[C@H](O)[C@@H]1O[C@@H]1O[C@H](CO)[C@H](O)[C@H](O)[C@H]1O`, the outcome was inactive.

Regarding `CC(=O)N[C@H]1[C@@H](O[C@H](C)[C@H](N)C(=O)N[C@H](C(=O)N2CCC[C@H]2C(=O)N[C@@H](C)C(=O)N[C@@H](C)C(=O)N[C@H](C(=O)N[C@H](C(=O)O)C(C)C)C(C)C)C(C)C)O[C@H](CO)[C@H](O)[C@@H]1O[C@@H]1O[C@H](CO)[C@H](O)[C@H](O)[C@H]1O` (H-T(X1)VPAAVV-OH), the outcome was inactive.

Turning to `CC(=O)N[C@H]1[C@@H](O[C@H](C)[C@H](N)C(=O)N[C@@H](Cc2ccc(O)cc2)C(=O)N2CCC[C@H]2C(=O)N[C@@H](C)C(=O)N[C@@H](C)C(=O)N[C@H](C(=O)N[C@H](C(=O)N[C@H](C(=O)N[C@@H](C)C(=O)O)C(C)C)C(C)C)C(C)C)O[C@H](CO)[C@H](O)[C@@H]1O[C@@H]1O[C@H](CO)[C@H](O)[C@H](O)[C@H]1O` (H-T(X1)YPAAVVVA-OH), the result was inactive.

Regarding `CC(=O)N[C@H]1[C@@H](O[C@H](C)[C@H](N)C(=O)N[C@H](C(=O)N2CCC[C@H]2C(=O)N[C@@H](C)C(=O)N[C@@H](C)C(=O)N[C@H](C(=O)N[C@H](C(=O)N[C@H](C(=O)N[C@@H](C)C(=O)N[C@@H](CCCCN)C(=O)O)C(C)C)C(C)C)C(C)C)C(C)C)O[C@H](CO)[C@H](O)[C@@H]1O[C@@H]1O[C@H](CO)[C@H](O)[C@H](O)[C@H]1O` (H-T(X1)VPAAVVVAK-OH), the outcome was inactive.

For the compound `CC(=O)N[C@H]1[C@@H](O[C@H](C)[C@H](N)C(=O)N[C@H](C(=O)N2CCC[C@H]2C(=O)N[C@@H](C)C(=O)N[C@@H](C)C(=O)N[C@H](C(=O)N[C@H](C(=O)N[C@H](C(=O)N[C@@H](C)C(=O)N[C@@H](CCC(=O)O)C(=O)O)C(C)C)C(C)C)C(C)C)C(C)C)O[C@H](CO)[C@H](O)[C@@H]1O[C@@H]1O[C@H](CO)[C@H](O)[C@H](O)[C@H]1O` (H-T(X1)VPAAVVVAE-OH), the outcome was inactive.

As for `CC(=O)N[C@H]1[C@@H](O[C@H](C)[C@H](N)C(=O)N[C@@H](CC(C)C)C(=O)N2CCC[C@H]2C(=O)N[C@@H](C)C(=O)N[C@@H](C)C(=O)N[C@H](C(=O)N[C@H](C(=O)N[C@H](C(=O)N[C@@H](C)C(=O)O)C(C)C)C(C)C)C(C)C)O[C@H](CO)[C@H](O)[C@@H]1O[C@@H]1O[C@H](CO)[C@H](O)[C@H](O)[C@H]1O` (H-T(X1)LPAAVVVA-OH), the result was inactive.

`CC(=O)N[C@H]1[C@@H](O[C@H](C)[C@H](N)C(=O)N[C@H](C(=O)N2CCC[C@@H]2C(=O)N[C@@H](C)C(=O)N[C@@H](C)C(=O)N[C@H](C(=O)N[C@H](C(=O)N[C@H](C(=O)N[C@@H](C)C(=O)O)C(C)C)C(C)C)C(C)C)C(C)C)O[C@H](CO)[C@H](O)[C@@H]1O[C@@H]1O[C@H](CO)[C@H](O)[C@H](O)[C@H]1O`: the outcome was inactive.

Consider `CC(=O)N[C@H]1[C@@H](O[C@H](C)[C@H](N)C(=O)N[C@H](C(=O)N2CCC[C@H]2C(=O)N[C@@H](C)C(=O)N[C@@H](C)C(=O)O)C(C)C)O[C@H](CO)[C@H](O)[C@@H]1O[C@@H]1O[C@H](CO)[C@H](O)[C@H](O)[C@H]1O` (H-T(X1)VPAA-OH), for which the result was inactive.

Regarding `CC(=O)N[C@H]1[C@@H](O[C@H](C)[C@H](N)C(=O)N[C@H](C(=O)N2CCC[C@H]2C(=O)NCCCCCCCCCCCC(=O)O)C(C)C)O[C@H](CO)[C@H](O)[C@@H]1O[C@@H]1O[C@H](CO)[C@H](O)[C@H](O)[C@H]1O`, the result was inactive.
